Source: ChEMBL document CHEMBL4007484, “Pharmacokinetic optimitzation of CCG-203971: Novel inhibitors of the Rho/MRTF/SRF transcriptional pathway as potential antifibrotic therapeutics for systemic scleroderma” (Bioorg Med Chem Lett, 2017)

Tested on: not listed separately
Experiment: Inhibition of Rho/MRTF/SRF pathway (unknown origin) expressed in HEK293T cells assessed as reduction in Galpha12-stimulated MRTF-selective SRE.L promoter-driven luciferase activity after overnight incubation by luminescence assay
Type: cell-based, Homo sapiens
Settings: not given
Outline: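 Signal was stimulated with Gα12 and luciferase activity was read. IC50 in μM is the mean of n ≥ 3.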

| SMILES | IC50 |
| --- | --- |
| COC(=O)N1CCN(C(=O)c2cccc(-c3ccco3)c2)CC1C(=O)Nc1ccc(Cl)cc1 (stereo not drawn) | 2.7 µM |
| O=C(Nc1ccc(Cl)cc1)C1CCCN(C(=O)c2cncc(-c3ccco3)c2)C1 (stereo not drawn) | 2.9 µM |
| CC(=O)NC1CC(C(=O)Nc2ccc(Cl)cc2)CN(C(=O)c2cccc(-c3ccco3)c2)C1 (stereo not drawn) | 5 µM |
| O=C(NC1CCCN(C(=O)c2cccc(-c3ccco3)c2)C1)c1ccc(Cl)cc1 (stereo not drawn) | 4.9 µM |
| COC(=O)NC1CC(C(=O)Nc2ccc(Cl)cc2)CN(C(=O)c2cccc(-c3ccco3)c2)C1 (stereo not drawn) | 5 µM |
| O=C(Nc1ccc(Cl)cc1)C1CCCN(C(=O)c2cc(-c3ccco3)on2)C1 (stereo not drawn) | 6.8 µM |
| O=C(Nc1ccc(Cl)cc1)C1CCCN(C(=O)c2cccc(-n3ccnc3)c2)C1 (stereo not drawn) | 5.2 µM |
| O=C(Nc1ccc(Cl)cc1)C1CN(C(=O)c2cccc(-c3ccco3)c2)CCO1 (stereo not drawn) | 3.1 µM |
| O=C(Nc1ccc(Cl)cc1)C1CCCN(C(=O)c2csc(-c3ccco3)n2)C1 (stereo not drawn) | 6.2 µM |
| O=C(Nc1ccc(Cl)cc1)C1CCCN(C(=O)c2cc(-c3ccco3)ccn2)C1 (stereo not drawn) | 1.9 µM |
| O=C(Nc1ccc(Cl)cc1)C1CN(C(=O)c2cncc(-c3ccncc3)c2)CC(F)(F)C1 (stereo not drawn) | 1.2 µM |

Second part, the compound after the results:

| IC50 | SMILES |
| --- | --- |
| 4.5 µM | O=C(Nc1ccc(Cl)cc1)C1CN(C(=O)c2cccc(-c3cn[nH]c3)c2)CC(F)(F)C1 (stereo not drawn) |
| 0.9 µM | O=C(Nc1ccc(Cl)cc1)C1CN(C(=O)c2cccc(-c3cccnc3)c2)CC(F)(F)C1 (stereo not drawn) |
| 3.2 µM | O=C(Nc1ccc(Cl)cc1)C1CN(C(=O)c2cccc(-c3cncnc3)c2)CC(F)(F)C1 (stereo not drawn) |
| 1 µM | O=C(Nc1ccc(Cl)cc1)C1CN(C(=O)c2cccc(-c3ccccn3)c2)CC(F)(F)C1 (stereo not drawn) |
| 0.098 µM | C=C1CC(C(=O)Nc2ccc(Cl)cc2)CN(C(=O)c2cccc(-c3ccco3)c2)C1 (stereo not drawn) |
| 3.9 µM | O=C1CC(C(=O)Nc2ccc(Cl)cc2)CN(C(=O)c2cccc(-c3ccco3)c2)C1 (stereo not drawn) |
| 7.1 µM | O=C(Nc1ccc(Cl)cc1)C1CN(C(=O)c2cc(-c3ccco3)ccn2)CC(F)(F)C1 (stereo not drawn) |
| 0.6 µM | O=C(Nc1ccc(Cl)cc1)C1CN(C(=O)c2cccc(-c3ccco3)c2)CC(F)(F)C1 (stereo not drawn) |

Tested on: Liver
Experiment: Half life in CD-1 mouse liver microsomes at 1 uM in presence of NADPH by LC-MS/MS analysis
Type: ADME, microsome
Settings: not given
Outline: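 Half-life measured by incubation in mouse liver microsomes.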

| SMILES | t1/2 |
| --- | --- |
| O=C(Nc1ccc(Cl)cc1)C1CCCN(C(=O)c2cncc(-c3ccco3)c2)C1 (stereo not drawn) | < 3 min |
| O=C(Nc1ccc(Cl)cc1)C1CCCN(C(=O)c2cc(-c3ccco3)ccn2)C1 (stereo not drawn) | < 3 min |
| O=C(Nc1ccc(Cl)cc1)C1CN(C(=O)c2cncc(-c3ccncc3)c2)CC(F)(F)C1 (stereo not drawn) | 7.7 min |

Further lines, results first:

| t1/2 | SMILES |
| --- | --- |
| 13 min | O=C(Nc1ccc(Cl)cc1)C1CN(C(=O)c2cccc(-c3cn[nH]c3)c2)CC(F)(F)C1 (stereo not drawn) |
| < 3 min | O=C(Nc1ccc(Cl)cc1)C1CN(C(=O)c2cccc(-c3cccnc3)c2)CC(F)(F)C1 (stereo not drawn) |
| 9.5 min | O=C(Nc1ccc(Cl)cc1)C1CN(C(=O)c2cccc(-c3ccccn3)c2)CC(F)(F)C1 (stereo not drawn) |
| 1.4 min | C=C1CC(C(=O)Nc2ccc(Cl)cc2)CN(C(=O)c2cccc(-c3ccco3)c2)C1 (stereo not drawn) |
| 2.5 min | O=C(Nc1ccc(Cl)cc1)C1CN(C(=O)c2cc(-c3ccco3)ccn2)CC(F)(F)C1 (stereo not drawn) |
| 4.9 min | O=C(Nc1ccc(Cl)cc1)C1CN(C(=O)c2cccc(-c3ccco3)c2)CC(F)(F)C1 (stereo not drawn) |

Tested on: not listed separately
Experiment: Thermodynamic aqueous solubility of the compound in water by nitrogen detection method
Type: physicochemical
Settings: buffer
Outline: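 Thermodynamic solubility in water, reported in μg/mL.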

| Therm_solubility | SMILES |
| --- | --- |
| 3.9 µg/mL | O=C(Nc1ccc(Cl)cc1)C1CN(C(=O)c2cccc(-c3ccccn3)c2)CC(F)(F)C1 (stereo not drawn) |
| 2.3 µg/mL | O=C(Nc1ccc(Cl)cc1)C1CN(C(=O)c2cccc(-c3ccco3)c2)CC(F)(F)C1 (stereo not drawn) |
| 62 µg/mL | O=C(Nc1ccc(Cl)cc1)C1CN(C(=O)c2cncc(-c3ccncc3)c2)CC(F)(F)C1 (stereo not drawn) |

Species: Homo sapiens
Experiment: Inhibition of Rho/MRTF/SRF pathway in human primary dermal fibroblasts assessed as inhibition of TGF-beta-stimulated ACTA2 gene expression by measuring ACTA2 mRNA level at 10 uM after 24 hrs by qRT-PCR method relative to control
Parameters: scale not given: the % may be the effect or the level left
Settings: not given
Outline: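 Primary human dermal fibroblasts stimulated with TGF-β and treated with compound at 10 μM for 24 h. ACTA2 mRNA was measured by qPCR and expressed as percent of control, mean of n=3.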

| Activity | SMILES |
| --- | --- |
| 37% | O=C(Nc1ccc(Cl)cc1)C1CN(C(=O)c2cccc(-c3ccccn3)c2)CC(F)(F)C1 (stereo not drawn) |
| 9.5% | C=C1CC(C(=O)Nc2ccc(Cl)cc2)CN(C(=O)c2cccc(-c3ccco3)c2)C1 (stereo not drawn) |
| 9.3% | O=C(Nc1ccc(Cl)cc1)C1CN(C(=O)c2cccc(-c3ccco3)c2)CC(F)(F)C1 (stereo not drawn) |
| 190% | O=C(Nc1ccc(Cl)cc1)C1CN(C(=O)c2cncc(-c3ccncc3)c2)CC(F)(F)C1 (stereo not drawn) |

Tested on: not listed separately
Experiment: AUC (0 to 7 hrs) in CD-1 mouse at 10 mg/kg, ip administered as single dose by LC-MS/MS analysis
Type: ADME, organism-based
Parameters: dose 10 mg/kg, time < 7 hr, route intraperitoneal
Settings: in vivo
Outline: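 Mice dosed once, by intraperitoneal injection at 10 mg/kg or by oral gavage at 20 mg/kg. AUC is estimated from the plasma concentration curve over 0–7 h and is expressed as hr.ng/mL.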

| AUC(0-t) at 7 h | SMILES |
| --- | --- |
| 9200 ng·h/mL | O=C(Nc1ccc(Cl)cc1)C1CN(C(=O)c2cccc(-c3ccco3)c2)CC(F)(F)C1 (stereo not drawn) |

Tested on: Liver
Experiment: Drug metabolism in CD-1 mouse liver microsomes assessed as 5,5-difluoro-1-(3-(furan-2-yl)benzoyl)piperidine-3-carboxylic acid formation at 20 uM after 3 mins in presence of NADPH by LC-MS/MS analysis
Type: ADME, microsome
Settings: 0.05 h

| Drug metabolism | SMILES |
| --- | --- |
| Metabolite_Detected | O=C(Nc1ccc(Cl)cc1)C1CN(C(=O)c2cccc(-c3ccco3)c2)CC(F)(F)C1 (stereo not drawn) |

Tested on: Liver
Experiment: Drug level in CD-1 mouse liver microsomes treated with CCG-222740 at 20 uM after 3 mins in presence of NADPH by LC-MS/MS analysis
Type: ADME, microsome
Settings: 0.05 h

| Drug metabolism | SMILES |
| --- | --- |
| Metabolite_Detected | O=C(O)C1CN(C(=O)c2cccc(-c3ccco3)c2)CC(F)(F)C1 (stereo not drawn) |
